# Test results taken from ChEMBL document CHEMBL4130564, “Indolylalkyltriphenylphosphonium Analogues Are Membrane-Depolarizing Mycobactericidal Agents” (ACS Med Chem Lett, 2017).
# The source made the active and inactive calls. The rule behind the calls is not given here.
# Experiments:
# [1] = system: Mycobacterium tuberculosis; test: Antibacterial activity against Mycobacterium bovis BCG ATCC 35734 after 5 days by broth dilution method; type: functional; conditions: BCG str. ATCC 35743, 120 h
# Method in brief: (§1)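 Broth dilution; growth read by turbidity; MIC50 and MIC90 are the concentrations reducing growth by 50% and 90% relative to untreated controls; average of two or more separate determinations.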
# [2] = Hemolytic activity against human RBC after 1 hr; type: ADME, cell-based, Erythrocyte; conditions: human red blood cells (erythrocytes)
# Method in brief: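 Human red blood cells were exposed to compound, and lysis was scaled against Triton X-100 (2% v/v), taken as 100% hemolysis. HC50 was the concentration lysing 50% of cells, averaged over two or more separate determinations.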
# [3] = system: Mycobacterium tuberculosis; test: Antibacterial activity against Mycobacterium tuberculosis H37Rv ATCC 27294 after 7 days by broth dilution method; type: functional; conditions: H37Rv ATCC 27294, 168 h; method in brief: as §1
# [4] = system: Mycobacterium tuberculosis; test: Bactericidal activity against Mycobacterium bovis BCG ATCC 35734 assessed as reduction in colony forming units after 5 days; type: functional, BCG str. ATCC 35743; conditions: for MBC: Mycobacterium tuberculosis, BCG ATCC 35734, 120 h, read-out: MBC99.9
# [5] = system: Vero C1008; test: Cytotoxicity against African green monkey Vero E6 cells assessed as reduction in cell viability after 48 hrs by cell titre 96 aqueous one solution-based assay; conditions: Chlorocebus sabaeus, Vero C1008, 48 h
# Method in brief: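 Vero cell viability was compared with untreated control cells. IC50 was taken as the concentration giving 50% loss of viability, averaged over two or more separate determinations.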
# [6] = system: Lipid bilayer; test: Binding affinity to DMPG vesicles assessed as change in enthalpy at 2 mM by differential scanning calorimetric analysis (reference value: -20.63 kJ/mol)
# Method in brief: (§2)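 Compound-loaded vesicles of negatively charged dimyristoylphosphatidylglycerol, used as a bacterial membrane surrogate, were scanned by differential scanning calorimetry. The gel-to-liquid melting endotherm was read for melting temperature (Tm) and calorimetric enthalpy (ΔH).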
# [7] = system: Lipid bilayer; test: Binding affinity to DMPG vesicles assessed as melting transition temperature by differential scanning calorimetric analysis (reference value: 21.09 to 23.28 degC)
# [8] = system: Mycobacterium bovis BCG str. ATCC 35743; test: Inhibition of NDH2 in Mycobacterium bovis BCG ATCC 35734 assessed as reduction in oxygen consumption at 80 uM after 1 hr by methylene blue-based assay
# Method in brief: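 Mid-log M. bovis BCG cultures in 7H9 medium were exposed to compound, then methylene blue was added (0.001%) and the tubes were incubated oxygen-free at 37 °C for […]. Oxygen use was read as methylene blue decolorization. Controls were medium-only tubes and drug-free culture.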
# [9] = system: Mycobacterium tuberculosis; test: Bactericidal activity against Mycobacterium bovis BCG ATCC 35734 assessed as reduction in colony forming units at 4 uM after 1 to 5 days by time kill assay; type: functional, organism-based; conditions: BCG str. ATCC 35743
# [10] = system: Mycobacterium tuberculosis; test: Bactericidal activity against Mycobacterium bovis BCG ATCC 35734 assessed as increase in propidium iodide uptake at 4 uM after 1 to 5 days by flow cytometry; type: functional, organism-based; conditions: BCG str. ATCC 35743
# [11] = system: Mycobacterium tuberculosis; test: Bactericidal activity against Mycobacterium bovis BCG ATCC 35734 assessed as suppression of reductive capacity by measuring decrease in formazan formation after 0.5 to 1 hr by MTT reduction assay; type: functional, organism-based; conditions: BCG str. ATCC 35743
# Method in brief: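 BCG cultures exposed to 0.2–100 μM for 30 min and 1 h, then MTT added; formazan production read at 595 nm against drug-free basal absorbance; CCCP 100 μM reference; representative of two independent experiments.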
# [12] = system: Mycobacterium tuberculosis; test: Bactericidal activity against Mycobacterium bovis BCG ATCC 35734 assessed as reduction in membrane potential by measuring red to green fluorescent ratio at 24 uM measured at 20 mins to 3 hrs by DiOC2-dye based fluorescence assay; type: functional, organism-based; conditions: BCG str. ATCC 35743
# [13] = system: Mycobacterium tuberculosis; test: Bactericidal activity against Mycobacterium bovis BCG ATCC 35734 assessed as reduction in membrane potential by measuring red to green fluorescent ratio at 0.08 uM measured at 20 mins to 3 hrs by DiOC2-dye based fluorescence assay; type: functional, organism-based; conditions: BCG str. ATCC 35743
# [14] = system: Mycobacterium tuberculosis; test: Bactericidal activity against Mycobacterium bovis BCG ATCC 35734 assessed as increase in propidium iodide uptake at 1.6 uM after 1 to 5 days by flow cytometry; type: functional, organism-based; conditions: BCG str. ATCC 35743
# [15] = system: Mycobacterium tuberculosis; test: Bactericidal activity against Mycobacterium bovis BCG ATCC 35734 assessed as reduction in colony forming units at 1.6 uM after 1 to 5 days by time kill assay; type: functional, organism-based; conditions: BCG str. ATCC 35743
# [16] = system: Mycobacterium tuberculosis; test: Bactericidal activity against Mycobacterium bovis BCG ATCC 35734 assessed as cell elongation at 24 uM after 1 to 5 days by acid-fast staining-based light microscopy; type: functional, organism-based; conditions: BCG str. ATCC 35743
# [17] = system: Mycobacterium tuberculosis; test: Bactericidal activity against Mycobacterium bovis BCG ATCC 35734 assessed as reduction in oxygen consumption at 5 times MIC90 after 1 hr by methylene blue-based assay; type: functional, organism-based; conditions: BCG str. ATCC 35743
# [18] = system: Mycobacterium tuberculosis; test: Bactericidal activity against Mycobacterium bovis BCG ATCC 35734 assessed as increase in propidium iodide uptake at 6 uM after 1 to 5 days by flow cytometry; type: functional, organism-based; conditions: BCG str. ATCC 35743
# [19] = system: Mycobacterium tuberculosis; test: Bactericidal activity against Mycobacterium bovis BCG ATCC 35734 assessed as reduction in oxygen consumption at 15 times MIC90 after 1 hr by methylene blue-based assay; type: functional, organism-based; conditions: BCG str. ATCC 35743
# [20] = system: Mycobacterium tuberculosis; test: Bactericidal activity against Mycobacterium bovis BCG ATCC 35734 assessed as reduction in membrane potential by measuring red to green fluorescent ratio at 24 uM measured after 1 to 5 days by DiOC2-dye based fluorescence assay; type: functional, organism-based; conditions: BCG str. ATCC 35743
# Method in brief: (§3)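 Membrane potential in treated BCG cultures tracked as DiOC2 red/green fluorescence ratio over extended exposure of 1, 3 and 5 days.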
# [21] = system: Mycobacterium tuberculosis; test: Bactericidal activity Mycobacterium bovis BCG ATCC 35734 assesses as cell death at 15 times MIC90 after 1 hr in presence of methylene blue; type: functional, organism-based; conditions: BCG str. ATCC 35743
# [22] = system: Lipid bilayer; test: Binding affinity to DMPG vesicles assessed as increase in melting transition temperature by differential scanning calorimetric analysis; method in brief: as §2
# [23] = system: Mycobacterium tuberculosis; test: Bactericidal activity against Mycobacterium bovis BCG ATCC 35734 assessed as reduction in colony forming units at 6 uM after 1 to 5 days by time kill assay; type: functional, organism-based; conditions: BCG str. ATCC 35743
# [24] = system: Mycobacterium tuberculosis; test: Bactericidal activity against Mycobacterium bovis BCG ATCC 35734 assessed as reduction in oxygen consumption at 10 times MIC90 after 1 hr by methylene blue-based assay; type: functional, organism-based; conditions: BCG str. ATCC 35743
# [25] = system: Mycobacterium tuberculosis; test: Bactericidal activity against Mycobacterium bovis BCG ATCC 35734 assessed as reduction in membrane potential by measuring red to green fluorescent ratio at 12 uM measured after 1 to 5 days by DiOC2-dye based fluorescence assay; type: functional, organism-based; conditions: BCG str. ATCC 35743; method in brief: as §3
# [26] = system: Mycobacterium tuberculosis; test: Bactericidal activity against Mycobacterium bovis BCG ATCC 35734 assessed as reduction in membrane potential by measuring red to green fluorescent ratio at 12 uM measured at 20 mins to 3 hrs by DiOC2-dye based fluorescence assay; type: functional, organism-based; conditions: BCG str. ATCC 35743
# [27] = system: Mycobacterium tuberculosis; test: Bactericidal activity against Mycobacterium bovis BCG ATCC 35734 assessed as cell elongation at 12 uM after 1 to 5 days by acid-fast staining-based light microscopy; type: functional, organism-based; conditions: BCG str. ATCC 35743
Structure (SMILES),MIC50 [1] [µM],MIC90 [1] [µM],further results
COc1ccc2c(ccn2CCC[P+](c2ccccc2)(c2ccccc2)c2ccccc2)c1,10,23,
COc1cccc2ccn(CCC[P+](c3ccccc3)(c3ccccc3)c3ccccc3)c12.[I-],4,6,HC50 at 1 h [2]: > 300 µM; MIC50 [3]: 6 µM; MIC90 [3]: 20 µM; MBC99 [4]: 13 µM; MBC [4]: 25 µM; IC50 [5]: 34 µM
Fc1cccc2c1ccn2CCC[P+](c1ccccc1)(c1ccccc1)c1ccccc1,6,12,
CCC[P+](c1ccccc1)(c1ccccc1)c1ccccc1,> 50,> 50,deltaH [6]: -11.5 kJ/mol; Tm [7]: 21.1 to 23.2 °C
CCCCCCCCCC[P+](c1ccccc1)(c1ccccc1)c1ccccc1,3.9,6,
O=[N+]([O-])c1cccc2ccn(CCCCC[P+](c3ccccc3)(c3ccccc3)c3ccccc3)c12,1,2,
CSc1ccc2c(c1)N(CCC1CCCCN1C)c1ccccc1S2 (configuration not stated),,,inhibition [8]: Active
Fc1ccc2c(ccn2CCCCC[P+](c2ccccc2)(c2ccccc2)c2ccccc2)c1,3,5,
COc1cccc2c1ccn2CCC[P+](c1ccccc1)(c1ccccc1)c1ccccc1,6,11,
O=[N+]([O-])c1ccc2c(ccn2CCC[P+](c2ccccc2)(c2ccccc2)c2ccccc2)c1,9,12,
Fc1ccc2ccn(CCC[P+](c3ccccc3)(c3ccccc3)c3ccccc3)c2c1,6,12,
COc1ccc2ccn(CCC[P+](c3ccccc3)(c3ccccc3)c3ccccc3)c2c1,7,15,
O=[N+]([O-])c1cccc2c1ccn2CCC[P+](c1ccccc1)(c1ccccc1)c1ccccc1.[I-],5,9,HC50 at 1 h [2]: 230 µM; MIC50 [3]: 22 µM; MIC90 [3]: 45 µM; MBC99 [4]: 25 µM; MBC [4]: 50 µM; IC50 [5]: > 100 µM
CCCCCCCCn1cc(CN2CCC3(CCc4ccccc43)CC2)c2ccc(OC)cc21,,,Activity [9]: Active; Activity [10]: Active
O=[N+]([O-])c1ccc2ccn(CCCCC[P+](c3ccccc3)(c3ccccc3)c3ccccc3)c2c1,3,4,
CCCCC[P+](c1ccccc1)(c1ccccc1)c1ccccc1,28,> 50,Activity [11]: inactive; Activity [12]: inactive
Fc1ccc2c(ccn2CCC[P+](c2ccccc2)(c2ccccc2)c2ccccc2)c1,8,17,
COc1ccc2ccn(CCCCC[P+](c3ccccc3)(c3ccccc3)c3ccccc3)c2c1,4,8,

Structure (SMILES),MIC50 [1] [µM],MIC90 [1] [µM],further results
CO[C@H]1/C=C/O[C@@]2(C)Oc3c(C)c(O)c4c(O)c(c(/C=N/N5CCN(C)CC5)c(O)c4c3C2=O)NC(=O)/C(C)=C\C=C\[C@H](C)[C@H](O)[C@@H](C)[C@@H](O)[C@@H](C)[C@H](OC(C)=O)[C@@H]1C,,,Activity [13]: inactive
COc1cccc2c1ccn2CCCCC[P+](c1ccccc1)(c1ccccc1)c1ccccc1,3,5,
Fc1ccc2ccn(CCCCC[P+](c3ccccc3)(c3ccccc3)c3ccccc3)c2c1,3,5,
O=[N+]([O-])c1ccc2c(ccn2CCCCC[P+](c2ccccc2)(c2ccccc2)c2ccccc2)c1,3,5,
CCCCCn1ccc2cccc(OC)c21,> 50,> 50,Activity [11]: inactive; Activity [12]: inactive
NNC(=O)c1ccncc1,,,Activity [14]: inactive; Activity [15]: Active
c1ccc([P+](CCCCCn2ccc3ccccc32)(c2ccccc2)c2ccccc2)cc1,4.3,6.3,
O=[N+]([O-])c1cccc2c1ccn2CCCCC[P+](c1ccccc1)(c1ccccc1)c1ccccc1.[I-],2,3,Activity [11]: Dose-dependent effect; Activity [16]: Active; HC50 at 1 h [2]: 196 µM; Activity [17]: inactive; Activity [18]: Active; Activity [12]: Active; Activity [19]: Active; Activity [20]: Active; Activity [21]: Toxic; MIC50 [3]: 4 µM; MIC90 [3]: 6 µM; ΔTm [22]: 1 °C; Activity [23]: Active; MBC99 [4]: 3 µM; MBC [4]: 6 µM; Activity [24]: Active; IC50 [5]: 36 µM
Fc1cccc2c1ccn2CCCCC[P+](c1ccccc1)(c1ccccc1)c1ccccc1,3,5,
O=[N+]([O-])c1ccc2ccn(CCC[P+](c3ccccc3)(c3ccccc3)c3ccccc3)c2c1,7,13,
CCCn1ccc2cc(F)ccc21,> 50,> 50,deltaH [6]: -19.9 kJ/mol; Tm [7]: 20.1 °C
COc1ccc2c(ccn2CCCCC[P+](c2ccccc2)(c2ccccc2)c2ccccc2)c1,5,10,
COc1cccc2ccn(CCCCC[P+](c3ccccc3)(c3ccccc3)c3ccccc3)c12.[I-],2,3,Activity [11]: Dose-dependent effect; HC50 at 1 h [2]: > 300 µM; Activity [17]: inactive; Activity [18]: Active; Activity [19]: Active; Activity [25]: Active; Activity [21]: Toxic; Activity [26]: Active; MIC50 [3]: 2 µM; MIC90 [3]: 6 µM; ΔTm [22]: 1 °C; Activity [23]: Active; MBC99 [4]: 3 µM; MBC [4]: 6 µM; Activity [24]: Active; IC50 [5]: 18 µM; Activity [27]: Active
O=[N+]([O-])c1cccc2ccn(CCC[P+](c3ccccc3)(c3ccccc3)c3ccccc3)c12,2,4,
Fc1cccc2ccn(CCC[P+](c3ccccc3)(c3ccccc3)c3ccccc3)c12,5,12,
Fc1cccc2ccn(CCCCC[P+](c3ccccc3)(c3ccccc3)c3ccccc3)c12,3,6,
c1ccc(CCCCCC[P+](c2ccccc2)(c2ccccc2)c2ccccc2)cc1,5.2,11.6,
